Experimental data reported in ChEMBL document CHEMBL4229388, “Repositioning of the antipsychotic trifluoperazine: Synthesis, biological evaluation and in silico study of trifluoperazine analogs as anti-glioblastoma agents” (Eur J Med Chem, 2018).
Active and inactive are the calls of the source. The calls are words filed in the database; no cut-off is given here.

How the values were obtained:
U-87 MG [1] = test: Induction of intracellular Ca2+ level in human U87MG cells at 1 to 100 uM by Fura-2 AM dye-based assay relative to trifluoperazine; type: functional, U-87MG ATCC
Method in brief: (§1)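 U87MG cells or neural stem cells (NSCs) were loaded with 5 μM Fura-2 AM plus 1 μM pluronic acid for 40 min at room temperature. Recording was in HEPES-buffered saline at pH 7.3 with 2 mM CaCl₂. Compounds were applied by bath at 1, 3, 10, 30 or 100 μM. Emission at 510 nm was imaged under 340/380 nm excitation, and the ratio was calculated. Peak amplitude was taken relative to the 0–50 s baseline. Dose–response curves gave EC₅₀ and efficacy.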

U-87 MG [2] = test: Induction of intracellular Ca2+ level in human U87MG cells by Fura-2 AM dye-based assay; type: functional, cell-based, U-87MG ATCC; method in brief: as §1
NSC [3] = test: Induction of intracellular Ca2+ level in human NSC cells at 100 uM by Fura-2 AM dye-based assay; type: cell-based; method in brief: as §1
U-87 MG [4] = test: Cytotoxicity against human U87MG cells assessed as reduction in cell viability after 24 hrs by MTT assay; type: functional, cell-based, U-87MG ATCC
Method in brief: (§2)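 Cells were grown in DMEM with 10% FBS and penicillin/streptomycin at 37 °C and 5% CO₂, and used up to passage 20. They were seeded at 1.5 × 10³ cells/well, allowed to attach for 24 h, then treated with vehicle or compound diluted in complete medium for 24 h. MTT reagent was added for 2 h. Viability is expressed relative to cell numbers at initial time. n = 16; one-way ANOVA.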

U-87 MG [5] = test: Induction of intracellular Ca2+ level in human U87MG cells at 1 to 100 uM by Fura-2 AM dye-based assay relative to control; type: functional, U-87MG ATCC; method in brief: as §1
NSC [6] = test: Cytotoxicity against human NSC cells assessed as reduction in cell viability at 1 to 20 uM after 24 hrs by MTT assay relative to control; type: cell-based; method in brief: as §2
NSC [7] = test: Cytotoxicity against human NSC cells assessed as reduction in cell viability after 24 hrs by MTT assay; type: cell-based; method in brief: as §2
[8] = Cytotoxicity against human GBL28 cells assessed as reduction in cell viability at 1 to 20 uM after 24 hrs by MTT assay relative to control; type: functional; method in brief: as §2
[9] = Cytotoxicity against human GBL28 cells assessed as reduction in cell viability after 24 hrs by MTT assay; type: functional, cell-based; method in brief: as §2
U-87 MG [10] = test: Cytotoxicity against human U87MG cells assessed as reduction in cell viability at 1 to 20 uM after 24 hrs by MTT assay relative to control; type: functional, U-87MG ATCC; method in brief: as §2
[11] = Selectivity ratio of efficacy for induction of intracellular Ca2+ level in human U87MG cells at 1 to 100 uM to efficacy for induction of intracellular Ca2+ level in human NSC cells at 1 to 100 uM; type: functional
U-87 MG [12] = test: Induction of intracellular Ca2+ level in human U87MG cells at 100 uM by Fura-2 AM dye-based assay relative to trifluoperazine; type: functional, cell-based; conditions: U-87MG ATCC; method in brief: as §1
U-87 MG [13] = test: Potency index, ratio of trifluoperazine IC50 to test compound IC50 for human U87MG cells; type: functional, U-87MG ATCC
[14] = Potency index, ratio of trifluoperazine IC50 to test compound IC50 for human GBL28 cells; type: functional
U-87 MG [15] = test: Antitumor activity against human U87MG cells xenografted in BALB/c mouse assessed as increase in mouse survival at 5 mg/kg, ip administered for 21 days with 24 hrs resting period followed by treatment discontinuation and measured on day 39; type: functional, U-87MG ATCC
Method in brief: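 Orthotopic model in athymic BALB/c nu/nu mice: U87MG cells (2.5 × 10⁵ in 5 μL) injected into the left frontal lobe (2 mm lateral to bregma, 0.5 mm anterior, 3.5 mm deep). From day 3, drug was given i.p. at 5 mg/kg/day or 0.9% saline to controls (n = 10 each) for 21 days. Mice were monitored daily and sacrificed when moribund; survival curves were compared by log-rank test.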

NSC [16] = test: Induction of intracellular Ca2+ level in human NSC cells at 1 to 100 uM by Fura-2 AM dye-based assay relative to control; type: cell-based; conditions: read-out: Efficacy; method in brief: as §1
Mus musculus [17] = test: Toxicity in BALB/c mouse xenografted with human U87MG cells assessed as effect on general appearance at 5 mg/kg/day, ip administered for 21 days with 24 hrs resting period followed by treatment discontinuation till day 39; type: organism-based; conditions: in vivo
Method in brief: (§3)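 Same U87MG orthotopic xenograft mice: 5 mg/kg/day i.p. from day 3 for 21 days, or saline (n = 10 each), with dosing stopped until day 39. Mice were checked daily for general appearance, behavioral changes and neurologic deficits, including parkinsonism and extrapyramidal signs.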

U-87 MG [18] = test: Antitumor activity against human U87MG cells xenografted in BALB/c mouse assessed as reduction in tumor size at 5 mg/kg/day, ip administered for 21 days with 24 hrs resting period followed by treatment discontinuation till day 39 by hematoxylin and eosin staining based confocal microscopic analysis relative to control; type: functional, U-87MG ATCC; parameters: scale not given: the % may be the effect or the level left
Method in brief: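 Athymic BALB/c nu/nu mice given intracranial U87MG cells (2.5 × 10⁵ cells in 5 μL) into the left frontal lobe (2 mm lateral from bregma, 0.5 mm anterior, 3.5 mm deep). Treatment began on day 3: 5 mg/kg/day i.p., or 0.9% saline for controls (n = 10 each). Dosing ran 21 days, then stopped until day 39. Brains were fixed in 4% PFA, paraffin-embedded, cut at 5 μm and H&E-stained. Tumor volume = [major axis × (minor axis)²]/2.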

Mus musculus [19] = test: Toxicity in BALB/c mouse xenografted with human U87MG cells assessed as effect on behavioral changes at 5 mg/kg/day, ip administered for 21 days with 24 hrs resting period followed by treatment discontinuation till day 39; type: organism-based; conditions: in vivo; method in brief: as §3
Mus musculus [20] = test: Toxicity in BALB/c mouse xenografted with human U87MG cells assessed as induction of neurologic deficits at 5 mg/kg/day, ip administered for 21 days with 24 hrs resting period followed by treatment discontinuation till day 39; type: organism-based; conditions: in vivo; method in brief: as §3

Structure (SMILES): CC1CCN(CCCCN2c3ccccc3Sc3ccc(F)cc32)CC1
- Activity (U-87 MG [1]): 110%

Structure (SMILES): CC1CCN(CCCN2c3ccccc3Sc3ccc(C(F)(F)F)cc32)CC1
- Activity (U-87 MG [1]): 83%

Structure (SMILES): CC1CCN(CCCCN2c3ccccc3Sc3ccc(C(F)(F)F)cc32)CC1
- Activity (U-87 MG [1]): 93%

Structure (SMILES): CN1CCCN(CCCCN2c3ccccc3Sc3ccc(C(F)(F)F)cc32)CC1
- Activity (U-87 MG [1]): 107%

Structure (SMILES): FC(F)(F)c1ccc2c(c1)N(CCCCN1CCN(c3ccccc3)CC1)c1ccccc1S2
- Activity (U-87 MG [1]): 94%

Structure (SMILES): CSc1ccc2c(c1)N(CCCN1CCC(C)CC1)c1ccccc1S2
- Activity (U-87 MG [1]): 76%

Structure (SMILES): CN1CCN(CCCN2c3ccccc3Sc3ccc(C(F)(F)F)cc32)CC1 [TRIFLUOPERAZINE]
- EC50 (U-87 MG [2]): 13.5 µM
- Activity (NSC [3]): Non-Toxic
- IC50 (U-87 MG [4]): 9.9 µM
- Efficacy (U-87 MG [5]): 79%
- Efficacy (NSC [6]): 21%
- IC50 (NSC [7]): 10.1 µM
- Efficacy [8]: 85%
- IC50 [9]: 10.2 µM
- Efficacy (U-87 MG [10]): 82%

Structure (SMILES): CC1CCN(CCCN2c3ccccc3Sc3ccc(Cl)cc32)CC1
- Activity (U-87 MG [1]): 88%

Structure (SMILES): FC(F)(F)c1ccc2c(c1)N(CCCCN1CCC(N3CCCC3)CC1)c1ccccc1S2
- Ratio [11]: 2
- EC50 (U-87 MG [2]): 6.2 µM
- Activity (U-87 MG [12]): Active
- Ratio IC50 (U-87 MG [13]): 4 - 5
- Activity (NSC [3]): Non-Toxic
- IC50 (U-87 MG [4]): 2.3 µM
- Ratio IC50 [14]: 4 - 5
- Efficacy (U-87 MG [5]): 100%
- Activity (U-87 MG [1]): 134%
- Efficacy (NSC [6]): 45%
- Survival (U-87 MG [15]): 6 days
- IC50 (NSC [7]): 3.2 µM
- Emax (NSC [16]): 50%
- Activity (Mus musculus [17]): Non-Toxic
- Efficacy [8]: 85%
- IC50 [9]: 2.2 µM
- Efficacy (U-87 MG [10]): 82%
- Activity (U-87 MG [18]): 88%
- Activity (Mus musculus [19]): Non-Toxic
- Activity (Mus musculus [20]): Non-Toxic

Structure (SMILES): Clc1ccc2c(c1)N(CCCCN1CCC(N3CCCC3)CC1)c1ccccc1S2
- Activity (U-87 MG [1]): 101%

Structure (SMILES): FC(F)(F)c1ccc2c(c1)N(CCCCN1CCC(N3CCOCC3)CC1)c1ccccc1S2
- EC50 (U-87 MG [2]): 19.9 µM
- Activity (U-87 MG [12]): Active
- Activity (NSC [3]): Non-Toxic
- IC50 (U-87 MG [4]): 7.1 µM
- Activity (U-87 MG [1]): 120%
- Efficacy (NSC [6]): 21%
- IC50 (NSC [7]): 5.6 µM
- Efficacy [8]: 85%
- IC50 [9]: 6.5 µM
- Efficacy (U-87 MG [10]): 82%

Structure (SMILES): CSc1ccc2c(c1)N(CCCCN1CCC(C)CC1)c1ccccc1S2
- Activity (U-87 MG [1]): 72%

Structure (SMILES): FC(F)(F)c1ccc2c(c1)N(CCCCN1CCC(N3CCCCC3)CC1)c1ccccc1S2
- EC50 (U-87 MG [2]): 6.7 µM
- Activity (U-87 MG [12]): Active
- Ratio IC50 (U-87 MG [13]): 4 - 5
- Activity (NSC [3]): Non-Toxic
- IC50 (U-87 MG [4]): 2.2 µM
- Ratio IC50 [14]: 4 - 5
- Activity (U-87 MG [1]): 123%
- Efficacy (NSC [6]): 43%
- IC50 (NSC [7]): 3.1 µM
- Efficacy [8]: 85%
- IC50 [9]: 2.1 µM
- Efficacy (U-87 MG [10]): 82%

Structure (SMILES): FC(F)(F)c1ccc2c(c1)N(CCCN1CCNCC1)c1ccccc1S2
- Activity (U-87 MG [1]): 108%

Structure (SMILES): FC(F)(F)c1ccc2c(c1)N(CCCN1CCC(N3CCCC3)CC1)c1ccccc1S2
- Activity (U-87 MG [1]): 72%
